The source of these data is ChEMBL document CHEMBL3425469, “Discovery of imidazo[2,1-b]thiazole HCV NS4B inhibitors exhibiting synergistic effect with other direct-acting antiviral agents” (J Med Chem, 2015).

SMILES strings stand for the structures. Some results are limits rather than exact numbers.

In data set [1] the test system is Hepatitis C virus. In words: Antiviral activity against Hepatitis C virus genotype 1b Con1 infected in human HuH7 cells after 72 hrs by luciferase assay. It is filed as functional, cell-based, Hepacivirus hominis. The conditions noted are these: genotype 1b Con 1, Huh-7, 72 h. In short, it runs like this:
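Huh-7 cells stably carrying a genotype 1b Con1 bicistronic luciferase replicon, seeded at 8000 cells/well. Compounds were added at 0.5% DMSO final and incubated at 37°C for 72 h. Read-out was Bright-Glo luciferase, with cell proliferation measured by CellTiter-Fluor. EC50 is the mean of at least two independent runs. Some values are given as percent inhibition at 10 µM.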

A short description of data set [2]: Cytotoxicity against human HuH7 cells assessed as cell proliferation by cell titer assay. It counts as cell-based, Huh-7. In short, it runs like this:
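Huh-7 cells carrying GT1b Con1 bicistronic replicon seeded at 8000 cells/well; compound added at 0.5% DMSO final, 37°C for 72 h. Proliferation read with CellTiter-Fluor reagent per manufacturer; CC50 fitted from concentration-response, average of at least two independent determinations.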

Data set [3] relates to Hepatitis C virus. Nature of the data set: Antiviral activity against Hepatitis C virus genotype 1b Con 1 infected in human HuH7 cells at 10 uM after 72 hrs by luciferase assay. It counts as functional, Hepacivirus hominis. The conditions noted are these: genotype 1b Con 1, Huh-7, 72 h. The gist of the method: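 Huh-7 cells carrying a GT1b Con1 bicistronic luciferase replicon, 8000 cells/well. Compound tested at 10 µM in 0.5% DMSO final, 37°C for 72 h. Replicon signal read as luciferase (Bright-Glo) and reported as percentage inhibition at 10 µM. Cell proliferation measured in parallel with CellTiter-Fluor. Values are the average of at least two independent determinations.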

For data set [4], the system named is Hepatitis C virus. Nature of the data set: Antiviral activity against Hepatitis C virus genotype 1b harboring Y448H NS5B (palm) mutation transfected in human HuH7 cells after 72 hrs by luciferase assay. It counts as functional, cell-based, Hepacivirus hominis. The conditions noted are these: Huh-7, 72 h. In short, it runs like this:
(§1)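 Huh-7 cells were transiently electroporated with genotype 1b replicon RNA carrying the specified mutation and plated at 10000 cells/well. Compounds were added at 0.5% DMSO final for 72 h at 37°C. Read-out was Bright-Glo luciferase. EC50 is the mean of two independent runs within 2-fold of each other. A reference drug EC50 was measured alongside each mutant replicon to validate it.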

In data set [5] the test system is Hepatitis C virus. Nature of the data set: Antiviral activity against Hepatitis C virus genotype 1b harboring H3R NS4B mutation transfected in human HuH7 cells after 72 hrs by luciferase assay. It is filed as functional, cell-based, Hepacivirus hominis. The conditions noted are these: Huh-7, 72 h. The gist of the method:
as §1

Data set [6] deals with Hepatitis C virus. Nature of the data set: Antiviral activity against Hepatitis C virus genotype 1b harboring F98C mutation transfected in human HuH7 cells after 72 hrs by luciferase assay. It counts as functional, cell-based, Hepacivirus hominis. The following applies: Huh-7, 72 h. In short, it runs like this:
as §1

In data set [7] the test system is Hepatitis C virus. Nature of the data set: Antiviral activity against Hepatitis C virus genotype 1b harboring S282T NS5B (active site) mutation transfected in human HuH7 cells after 72 hrs by luciferase assay. The following applies: Huh-7, 72 h. It is filed as functional, cell-based, Hepacivirus hominis. The gist of the method:
as §1

Data set [8] has as its system Hepatitis C virus. In words: Antiviral activity against Hepatitis C virus genotype 1b harboring V105M mutation transfected in human HuH7 cells after 72 hrs by luciferase assay. The following applies: Huh-7, 72 h. It counts as functional, cell-based, Hepacivirus hominis. The gist of the method: as §1
Data set [9] relates to Hepatitis C virus. In words: Antiviral activity against Hepatitis C virus genotype 1b harboring P495A NS5B (thumb 1) mutation transfected in human HuH7 cells after 72 hrs by luciferase assay. It is filed as functional, cell-based, Hepacivirus hominis. The following applies: Huh-7, 72 h. The gist of the method:
as §1

Data set [10] relates to Hepatitis C virus. In words: Antiviral activity against Hepatitis C virus genotype 1b harboring M423I NS5B (thumb 2) mutation transfected in human HuH7 cells after 72 hrs by luciferase assay. It is filed as functional, cell-based, Hepacivirus hominis. The following applies: Huh-7, 72 h. The gist of the method: as §1
Data set [11] concerns Hepatitis C virus. Nature of the data set: Antiviral activity against Hepatitis C virus genotype 1b harboring Y93H NS5A mutation transfected in human HuH7 cells after 72 hrs by luciferase assay. It is filed as functional, cell-based, Hepacivirus hominis. The conditions noted are these: Huh-7, 72 h. The gist of the method:
as §1

Data set [12] relates to Hepatitis C virus. Nature of the data set: Antiviral activity against Hepatitis C virus genotype 1b harboring H94R mutation transfected in human HuH7 cells after 72 hrs by luciferase assay. The following applies: Huh-7, 72 h. It counts as functional, cell-based, Hepacivirus hominis. In short, it runs like this:
as §1

Data set [13] concerns Hepatitis C virus. In words: Antiviral activity against Hepatitis C virus genotype 1b harboring Q26R mutation transfected in human HuH7 cells after 72 hrs by luciferase assay. It counts as functional, cell-based, Hepacivirus hominis. The conditions noted are these: Huh-7, 72 h. The gist of the method: as §1
Data set [14] relates to Hepatitis C virus. In words: Antiviral activity against Hepatitis C virus genotype 1b harboring A156T NS3/4A mutation transfected in human HuH7 cells after 72 hrs by luciferase assay. It counts as functional, cell-based, Hepacivirus hominis. The conditions noted are these: Huh-7, 72 h. In short, it runs like this:
as §1

In the case of `O=C(c1nc2sc3cc(Br)ccc3n2c1Cl)N1CCN(C2CCCC2)C(=O)C1`, a half-maximal effect in [1] (EC50) was put at 1.79 µM. The CC50 in [2] was over 10 µM.
The like results for `O=C(c1nc2sccn2c1Cl)N1CCN(C2CCCC2)C(=O)C1` were, in that order, over 10 µM and over 10 µM.
On to `Cc1cn2c(Cl)c(C(=O)N3CCN(C4CCCC4)C(=O)C3)nc2s1`, for which, in data set [2], the CC50 is over 10 µM. Also, at 10 µM the inhibition in data set [3] was 46%.
`CC(C)c1cn2c(Cl)c(C(=O)N3CCN(C4CCCC4)C(=O)C3)nc2s1` displayed a concentration for a half-maximal effect (EC50) in data set [1] of 1.32 µM. Also, the cytotoxic concentration (CC50) in [2] is over 10 µM.
With `Cc1c(C(C)C)sc2nc(C(=O)N3CCN(C4CCCC4)C(=O)C3)c(Cl)n12`, the CC50 in data set [2] was over 10 µM. Also, in [3], the inhibition at 10 µM turned out to be 50%.
The corresponding values for `Cc1csc2nc(C(=O)N3CCN(C4CCCC4)C(=O)C3)c(Cl)n12` are over 10 µM and 53%.
As for `CC(C)Cc1csc2nc(C(=O)N3CCN(C4CCCC4)C(=O)C3)c(Cl)n12`, a half-maximal effect in data set [1] (EC50) was put at 0.74 µM. Further, in data set [2], the CC50 was over 10 µM.
The corresponding values for `O=C(c1nc2sc(Cl)c(C3CC3)n2c1Cl)N1CCN(C2CCCC2)C(=O)C1` are 8.6 µM and over 10 µM.
`CC(C)Cc1c(Cl)sc2nc(C(=O)N3CCN(C4CCCC4)C(=O)C3)c(Cl)n12` had a 50% effective concentration (EC50) in [1] of 6.7 µM. Further, in [2], the CC50 was over 10 µM.
The like results for `O=C(c1nc2scc(C3CC3)n2c1Cl)N1CCN([C@H]2CC[C@H](O)CC2)C(=O)C1` were, in that order, 0.89 µM and over 10 µM.
The like results for `O=C(c1nc2scc(C3CC3)n2c1Cl)N1CCN(C2CC=CC2)C(=O)C1` were, in that order, 0.079 µM and over 10 µM.
The like results for `O=C(c1nc2sc3c(n2c1Cl)CCC3)N1CCN(C2CCCC2)C(=O)C1` were, in that order, 0.13 µM and over 10 µM.
In [1], `O=C(c1nc2sc3c(n2c1Cl)CCCC3)N1CCN(C2CCCC2)C(=O)C1` showed an EC50 of 0.19 µM. In addition, the cytotoxic concentration (CC50) in data set [2] was over 10 µM.
The like results for `O=C(c1nc2sc3c(n2c1Cl)CCCCC3)N1CCN(C2CCCC2)C(=O)C1` were, in that order, 0.94 µM and over 10 µM.
Turning to `CC1CCc2c(sc3nc(C(=O)N4CCN(C5CCCC5)C(=O)C4)c(Cl)n23)C1` (configuration not stated), the EC50 in data set [1] was 0.26 µM. The cytotoxic concentration (CC50) in data set [2] was over 10 µM.
Take `CC1(C)CCc2c(sc3nc(C(=O)N4CCN(C5CCCC5)C(=O)C4)c(Cl)n23)C1`: the concentration for a half-maximal effect (EC50) in data set [1] amounted to 1.12 µM. Further, the CC50 in data set [2] was over 10 µM.
The corresponding values for `O=C1CCCc2c1sc1nc(C(=O)N3CCN(C4CCCC4)C(=O)C3)c(Cl)n21` are over 10 µM and over 10 µM.
Take `O=C(c1nc2sc3ccccc3n2c1Cl)N1CCN(C2CCCC2)C(=O)C1`: the 50% effective concentration (EC50) in [1] amounted to 0.092 µM. In [2], the 50% cytotoxic concentration (CC50) was over 10 µM.
`COc1ccc2c(c1)sc1nc(C(=O)N3CCN(C4CCCC4)C(=O)C3)c(Cl)n12` showed an EC50 in data set [1] of 8.63 µM. Further, in [2], the CC50 was over 10 µM.
The corresponding values for `O=C(c1nc2sc3cc(Cl)ccc3n2c1Cl)N1CCN(C2CCCC2)C(=O)C1` are 1.85 µM and over 10 µM.
`Cc1ccc2c(c1)sc1nc(C(=O)N3CCN(C4CCCC4)C(=O)C3)c(Cl)n12`: in data set [1], the EC50 was determined as 0.3 µM. For the same molecule, the 50% cytotoxic concentration (CC50) in data set [2] is over 10 µM.
The corresponding values for `O=C(c1nc2sc3ccccc3n2c1Cl)N1CCN([C@H]2CC[C@H](O)CC2)C(=O)C1` are 0.33 µM and over 10 µM.
As for `O=C(c1nc2sc3ccccc3n2c1Cl)N1CCN(C2CC=CC2)C(=O)C1`, the EC50 in [4] stood at 0.033 µM; in data set [1] it was 0.031 µM; in data set [5], 4.85 µM; in data set [6], 3.27 µM; in [7], 0.025 µM; in data set [8], 12.5 µM. For the same molecule, the EC50 in data set [9] is 0.022 µM; in data set [10], 0.032 µM; in data set [11], 0.019 µM; in data set [12] it was 6.4 µM; in data set [13], 4.96 µM; in data set [14] it was 0.077 µM. The 50% cytotoxic concentration (CC50) in data set [2] was over 10 µM.

As a reminder, the EC50 is the concentration that produces a half-maximal response. As a reminder, the CC50 is the concentration that lowers cell viability or growth by half. Broadly, the inhibition is how much of the control response was suppressed. Lower therefore signals little suppression.
